Measurements reported in ChEMBL document CHEMBL4184245, “Multiple-step, one-pot synthesis of 2-substituted-3-phosphono-1-thia-4-aza-2-cyclohexene-5-carboxylates and their corresponding ethyl esters” (Bioorg Med Chem Lett, 2018).
The source made the active and inactive calls. The calls are words filed in the database; no cut-off is given here.

Assays:
[1] = Apparent permeability of the compound across apical side to basolateral side in human Caco2 cells at 10 uM incubated for 2 hrs by LC-MS/MS method; format: ADME, cell-based; details: Caco-2
How it was run: (§1)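 Permeability was measured across Caco-2 epithelial monolayers.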

[2] = Apparent permeability of the compound across basolateral to apical side in human Caco2 cells at 10 uM incubated for 2 hrs by LC-MS/MS method; format: ADME, cell-based; details: Caco-2; how it was run: as §1
RG2 [3] = experiment: Induction of autophagy in rat RG2 cells assessed as increase in LC3-II level at 10 uM pre-incubated for 15 mins before bafilomycin-A1 addition and further incubated for 4 hrs by Western blotting method; format: functional, cell-based
RG2 [4] = experiment: Induction of autophagy in rat RG2 cells assessed as increase in LC3-II level at 100 uM pre-incubated for 15 mins before bafilomycin-A1 addition and further incubated for 4 hrs by Western blotting method; format: functional, cell-based
RG2 [5] = experiment: Induction of autophagy in rat RG2 cells assessed as optimum compound level causing increase in LC3-II level pre-incubated for 15 mins before bafilomycin-A1 addition and further incubated for 4 hrs by Western blotting method; format: functional
How it was run: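 Cells were tested at 1, 10 and 100 μM. The optimum concentration for autophagy stimulation was estimated from these few levels in preliminary single-series experiments.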

[6] = Efflux ratio in human Caco2 cells at 10 uM incubated for 2 hrs by LC-MS/MS method; format: ADME, cell-based; details: Caco-2

Structure (SMILES)	Papp A→B at 2 h, 10 µM [1]	Papp B→A at 2 h, 10 µM [2]	Activity (RG2 [3])	Activity (RG2 [4])	Activity (RG2 [5])	efflux ratio at 2 h, 10 µM [6]
CCCCCCC1=C(P(=O)(O)O)N[C@H](C(=O)O)CS1	< 0.01 ×10⁻⁶ cm/s	< 0.01 ×10⁻⁶ cm/s				
CCCCC1=C(P(=O)(O)O)N[C@H](C(=O)OCC)CS1	< 0.01 ×10⁻⁶ cm/s	< 0.01 ×10⁻⁶ cm/s				
O=C(O)C1=CSC[C@@H](C(=O)O)N1			Active	Active		
CCCCCCC1=C(P(=O)(O)O)N[C@H](C(=O)OCC)CS1	< 0.01 ×10⁻⁶ cm/s	< 0.01 ×10⁻⁶ cm/s			1 to 10 µM	
CCOC(=O)[C@@H]1CSC(CC)=C(C(=O)O)N1					>10 µM	
CCCCC1=C(P(=O)(O)O)N[C@H](C(=O)O)CS1	1.1 ×10⁻⁶ cm/s	0.35 ×10⁻⁶ cm/s				0.33
CCOC(=O)[C@@H]1CSC=C(C(=O)O)N1	< 0.01 ×10⁻⁶ cm/s	< 0.01 ×10⁻⁶ cm/s				
CC(C)C1=C(P(=O)(O)O)N[C@H](C(=O)O)CS1			Active	inactive		
